Tests used:
Bcr/Abl fusion protein = Bcr/Abl fusion protein (Homo sapiens, UniProt P00519); experiment: Inhibition of BCR/ABL p210 autophosphorylation in human K562 cells after 2 hrs by Western blot analysis; type: cell-based
[1] = Aqueous solubility of the compound; type: physicochemical; details: buffer
K562 = experiment: Growth inhibition of human K562 cells expressing p210Bcr/Abl after 96 hrs by trypan blue exclusion assay; type: functional, cell-based; details: K562, 96 h
Procedure, shortened: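 K562 cells were kept in RPMI with 10% FBS and penicillin–streptomycin at 37 °C under 5% CO2. Cells were seeded at 1 × 10^5 cells/mL with a range of compound concentrations, using DMSO as the negative control. After 96 h, viability was counted by Trypan blue exclusion and expressed as percent of DMSO control to derive GI50.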

DU-145 = experiment: Growth inhibition of human DU145 cells after 96 hrs by trypan blue exclusion assay; type: functional; details: DU-145, 96 h

Sequence of Bcr/Abl fusion protein (P00519 whole entry, the tested form may be a part): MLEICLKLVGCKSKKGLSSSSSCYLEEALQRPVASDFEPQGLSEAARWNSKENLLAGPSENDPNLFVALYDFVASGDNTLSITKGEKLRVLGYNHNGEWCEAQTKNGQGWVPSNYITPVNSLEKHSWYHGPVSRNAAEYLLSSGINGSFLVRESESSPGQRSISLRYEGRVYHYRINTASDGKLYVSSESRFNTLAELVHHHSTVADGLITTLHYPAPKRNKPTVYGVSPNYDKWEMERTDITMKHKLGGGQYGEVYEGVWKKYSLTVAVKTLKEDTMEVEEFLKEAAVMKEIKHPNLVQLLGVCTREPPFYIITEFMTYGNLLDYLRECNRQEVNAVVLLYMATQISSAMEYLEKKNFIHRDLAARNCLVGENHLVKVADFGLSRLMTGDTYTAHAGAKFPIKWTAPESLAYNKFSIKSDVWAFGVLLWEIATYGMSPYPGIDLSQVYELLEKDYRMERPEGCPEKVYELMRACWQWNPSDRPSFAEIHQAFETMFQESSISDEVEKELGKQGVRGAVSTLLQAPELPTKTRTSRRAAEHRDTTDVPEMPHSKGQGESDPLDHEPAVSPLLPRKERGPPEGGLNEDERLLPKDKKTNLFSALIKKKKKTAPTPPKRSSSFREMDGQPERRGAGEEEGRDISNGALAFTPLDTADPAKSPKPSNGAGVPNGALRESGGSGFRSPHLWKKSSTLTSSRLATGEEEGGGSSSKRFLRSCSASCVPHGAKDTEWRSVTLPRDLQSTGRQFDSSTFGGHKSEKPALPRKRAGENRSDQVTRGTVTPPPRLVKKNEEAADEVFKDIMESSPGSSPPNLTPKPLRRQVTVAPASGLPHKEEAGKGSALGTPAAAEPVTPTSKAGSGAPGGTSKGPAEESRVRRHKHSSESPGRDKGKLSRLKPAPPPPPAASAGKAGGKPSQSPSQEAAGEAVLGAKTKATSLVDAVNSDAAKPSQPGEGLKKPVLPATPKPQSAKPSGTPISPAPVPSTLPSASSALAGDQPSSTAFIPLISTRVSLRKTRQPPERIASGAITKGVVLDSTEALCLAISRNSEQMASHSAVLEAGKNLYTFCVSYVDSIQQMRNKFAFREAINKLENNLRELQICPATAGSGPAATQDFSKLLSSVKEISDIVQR
Sequence of Bcr/Abl fusion protein (P11274 whole entry, further chain, the tested form may be a part): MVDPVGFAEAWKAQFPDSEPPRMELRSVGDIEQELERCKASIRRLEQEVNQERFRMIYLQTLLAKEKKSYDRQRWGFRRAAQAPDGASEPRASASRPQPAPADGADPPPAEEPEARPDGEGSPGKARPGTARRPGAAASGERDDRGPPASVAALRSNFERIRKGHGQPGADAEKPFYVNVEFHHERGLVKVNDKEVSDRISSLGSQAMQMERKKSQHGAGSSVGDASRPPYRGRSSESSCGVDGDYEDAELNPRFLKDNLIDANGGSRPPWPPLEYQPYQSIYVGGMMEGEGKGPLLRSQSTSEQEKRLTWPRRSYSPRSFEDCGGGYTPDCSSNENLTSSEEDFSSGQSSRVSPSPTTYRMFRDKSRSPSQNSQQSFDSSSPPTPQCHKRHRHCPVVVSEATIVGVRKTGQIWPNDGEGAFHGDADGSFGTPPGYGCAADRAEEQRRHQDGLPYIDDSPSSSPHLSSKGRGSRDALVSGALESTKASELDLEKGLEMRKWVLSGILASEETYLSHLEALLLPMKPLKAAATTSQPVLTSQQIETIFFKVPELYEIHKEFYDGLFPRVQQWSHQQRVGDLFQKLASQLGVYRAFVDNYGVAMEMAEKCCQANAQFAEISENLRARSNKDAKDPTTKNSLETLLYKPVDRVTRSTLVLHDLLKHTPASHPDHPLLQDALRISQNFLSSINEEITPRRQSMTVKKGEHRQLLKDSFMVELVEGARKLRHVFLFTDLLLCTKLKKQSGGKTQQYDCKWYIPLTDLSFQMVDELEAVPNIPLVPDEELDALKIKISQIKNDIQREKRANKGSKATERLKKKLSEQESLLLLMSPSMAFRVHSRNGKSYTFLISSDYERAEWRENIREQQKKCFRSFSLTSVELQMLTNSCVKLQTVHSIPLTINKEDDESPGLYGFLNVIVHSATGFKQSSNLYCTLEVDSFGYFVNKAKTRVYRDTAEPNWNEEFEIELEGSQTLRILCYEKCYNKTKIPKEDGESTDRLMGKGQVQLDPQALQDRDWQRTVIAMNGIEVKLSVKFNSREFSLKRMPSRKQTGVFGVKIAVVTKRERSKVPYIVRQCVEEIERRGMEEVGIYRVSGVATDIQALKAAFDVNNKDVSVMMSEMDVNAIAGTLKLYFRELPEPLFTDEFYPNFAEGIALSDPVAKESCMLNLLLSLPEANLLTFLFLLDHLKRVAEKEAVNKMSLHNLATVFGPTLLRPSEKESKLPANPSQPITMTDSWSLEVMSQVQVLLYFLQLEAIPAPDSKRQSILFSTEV

Row | SMILES | IC50 (Bcr/Abl fusion protein) | solubility [1] | IC50 (K562) | GI50 (DU-145) | GI50 (K562)
1 | O=C(O)c1ccc(C(=O)/C(=C\c2ccc([N+](=O)[O-])cc2F)SCc2ccc(Br)cc2)cc1 | > 20000 nM | < 1000 µg/mL | 7500 nM |  | 
2 | O=C(O)c1ccc(C(=O)/C(=C\c2ccc(O)c(Br)c2)SCc2ccc(Br)cc2)cc1 | > 20000 nM | < 1000 µg/mL | 35000 nM | 25000 nM | 25000 nM
3 | O=C(O)c1ccc(C(=O)/C(=C\c2ccc(F)c([N+](=O)[O-])c2)SCc2ccccc2Cl)cc1 | 10000 nM | < 1000 µg/mL | 500 nM | 1000 nM | 1000 nM
4 | O=C(O)c1ccc(C(=O)/C(=C\c2ccc(F)c([N+](=O)[O-])c2)Sc2ccc(Br)cc2)cc1 | 20000 nM | < 1000 µg/mL | 1500 nM |  | 
5 | O=C(O)c1ccc(C(=O)/C(=C\c2ccc(F)c([N+](=O)[O-])c2)SCc2ccc(Cl)cc2)cc1 | 2500 nM | < 1000 µg/mL | 500 nM | 50000 nM | 10000 nM
6 | O=C(O)c1ccc(C(=O)/C(=C\c2ccc(Cl)c([N+](=O)[O-])c2)SCc2ccc(F)cc2)cc1 | 2500 nM | < 1000 µg/mL | 500 nM | 1000 nM | < 1000 nM
7 | O=C(O)c1ccc(C(=O)/C(=C\c2ccc(Br)c([N+](=O)[O-])c2)SCc2ccc(Cl)cc2Cl)cc1 | 2500 nM | < 1000 µg/mL | 600 nM | 1000 nM | < 1000 nM
8 | O=C(O)c1ccc(C(=O)/C(=C\c2ccc(Cl)c([N+](=O)[O-])c2)SCc2ccc(Cl)cc2Cl)cc1 | 2500 nM | < 1000 µg/mL | 600 nM | 1000 nM | < 1000 nM
9 | O=C(O)c1ccc(C(=O)/C(=C\c2ccc(Br)c([N+](=O)[O-])c2)SCc2ccc(Cl)cc2)cc1 | 2500 nM | < 1000 µg/mL | 600 nM | < 1000 nM | < 1000 nM
10 | O=C(O)c1ccc(C(=O)/C(=C\c2cc([N+](=O)[O-])ccc2F)SCc2ccc(Br)cc2)cc1 | > 20000 nM | < 1000 µg/mL | 7500 nM |  | 
11 | O=C(O)c1ccc(C(=O)/C(=C\c2ccc(Cl)c([N+](=O)[O-])c2)S(=O)(=O)Cc2ccc(Br)cc2)cc1 | > 20000 nM | < 1000 µg/mL | 25000 nM | 25000 nM | 25000 nM
12 | O=C(O)c1ccc(C(=O)/C(=C\c2ccc(F)cc2[N+](=O)[O-])SCc2ccc(Br)cc2)cc1 | > 20000 nM | < 1000 µg/mL | 20000 nM |  | 
13 | O=C(O)c1ccc(C(=O)/C(=C\c2ccc(F)c([N+](=O)[O-])c2)SCc2ccc(Cl)cc2Cl)cc1 | 2500 nM | < 1000 µg/mL | 400 nM | 1000 nM | < 1000 nM
14 | COc1cc(/C=C(/SCc2ccc(Br)cc2)C(=O)c2ccc(C(=O)O)cc2)ccc1F | > 20000 nM | < 1000 µg/mL | 20000 nM | 1000 nM | 1000 nM
15 | O=C(O)c1ccc(C(=O)/C(=C\c2ccc(Cl)c([N+](=O)[O-])c2)SCc2ccc(Cl)cc2)cc1 | 10000 nM | < 1000 µg/mL | 500 nM | 1000 nM | < 1000 nM
16 | O=C(O)c1ccc(C(=O)/C(=C\c2ccc(F)c([N+](=O)[O-])c2)SCc2ccccc2)cc1 | 2500 nM | < 1000 µg/mL | 300 nM |  | 
17 | O=C(O)c1ccc(C(=O)/C(=C\c2ccc(Cl)c([N+](=O)[O-])c2)SCc2ccc(Br)cc2)cc1 | 10000 nM | < 1000 µg/mL | 700 nM | 500 nM | 1000 nM
18 | O=C(O)c1ccc(C(=O)/C(=C\c2ccc(F)c([N+](=O)[O-])c2)[S+]([O-])Cc2ccc(Br)cc2)cc1 (configuration not stated) | > 20000 nM | < 1000 µg/mL | 75000 nM |  | 
19 | O=C(O)c1ccc(C(=O)/C(=C\c2ccc(Br)c([N+](=O)[O-])c2)SCc2ccc(Br)cc2)cc1 | 10000 nM | < 1000 µg/mL | 900 nM | 1000 nM | < 1000 nM

Row | SMILES | IC50 (Bcr/Abl fusion protein) | solubility [1] | IC50 (K562) | GI50 (DU-145) | GI50 (K562)
20 | O=C(O)c1ccc(C(=O)/C(=C\c2ccc(F)c([N+](=O)[O-])c2)S(=O)(=O)Cc2ccc(Br)cc2)cc1 | > 20000 nM | < 1000 µg/mL | 5000 nM |  | 
21 | O=C(O)c1ccc(C(=O)/C(=C\c2ccc([N+](=O)[O-])c(F)c2)SCc2ccc(Br)cc2)cc1 | > 20000 nM | < 1000 µg/mL | 5000 nM |  | 
22 | O=C(O)c1ccc(C(=O)/C(=C\c2ccc(O)c([N+](=O)[O-])c2)SCc2ccc(Br)cc2)cc1 | > 20000 nM | < 1000 µg/mL | 75000 nM | 50000 nM | 50000 nM
23 | O=C(/C(=C\c1ccc(F)c([N+](=O)[O-])c1)SCc1ccc(F)cc1)c1ccc(F)cc1 | 2500 nM | < 1000 µg/mL | 600 nM | 1000 nM | < 1000 nM
24 | Cc1ccc(CS/C(=C/c2ccc(F)c([N+](=O)[O-])c2)C(=O)c2ccc(C(=O)O)cc2)cc1 | 2500 nM | < 1000 µg/mL | 300 nM | 1000 nM | < 1000 nM
25 | COc1ccsc1/C=C(\C(=O)c1ccc(Br)cc1)S(=O)(=O)Cc1ccc(Cl)cc1 |  |  |  | 50000 nM | 25000 nM
26 | O=C(O)c1ccc(C(=O)/C(=C\c2ccc(F)c([N+](=O)[O-])c2)SCc2ccc(F)cc2)cc1 | 2500 nM | < 1000 µg/mL | 400 nM | 1000 nM | < 1000 nM
27 | Cc1ccc(S(=O)(=O)/C(=C/c2sccc2C)C(=O)c2ccc(Br)cc2)cc1 |  |  |  | 25000 nM | 25000 nM
28 | Cc1ccc(CS(=O)(=O)/C(=C/c2ccc(Br)cc2)C(=O)c2ccc(Cl)cc2)cc1 |  |  |  | 25000 nM | 10000 nM
29 | CSc1ccc(/C=C(\C(=O)c2ccc(Cl)cc2)S(=O)(=O)Cc2ccc(Cl)cc2)cc1 |  |  |  | 10000 nM | 1000 nM
30 | CSc1ccc(/C=C(/SCc2ccc(Br)cc2)C(=O)c2ccc(C(=O)O)cc2)cc1 |  |  |  | 10000 nM | 10000 nM
31 | Cc1cc(C)cc(/C=C(\C(=O)c2ccc(Cl)cc2)S(=O)(=O)Cc2ccc(Cl)cc2)c1 |  |  |  | 1000 nM | 1000 nM
32 | CSc1ccc(/C=C(/SCc2ccc(C)cc2)C(=O)c2ccc(Br)cc2)cc1 |  |  |  | > 100000 nM | 10000 nM
33 | O=C(O)c1ccc(C(=O)/C(=C\c2ccc(Cl)c([N+](=O)[O-])c2)SCc2ccccc2F)cc1 | 10000 nM | < 1000 µg/mL | 800 nM | 1000 nM | < 1000 nM
34 | Cc1ccc(/C=C(\C(=O)c2ccc(Cl)cc2)S(=O)(=O)Cc2ccc(Cl)cc2Cl)s1 |  |  |  | 10000 nM | 25000 nM
35 | O=C(/C(=C\c1ccc(O)c(Br)c1)Sc1ccc(Br)cc1)c1c(F)c(F)c(F)c(F)c1F |  |  |  | 1000 nM | 1000 nM
36 | O=C(/C(=C\c1c(O)cc(O)cc1O)Sc1ccccc1Br)c1ccc(Cl)cc1 |  |  |  | > 100000 nM | > 100000 nM
37 | O=C(/C(=C\c1ccc(F)cc1C(F)(F)F)S(=O)(=O)Cc1ccc(Cl)c(Cl)c1)c1ccc(Cl)cc1 |  |  |  | 1000 nM | 1000 nM
38 | Cc1ccc(S/C(=C/c2ccc(N(C)C)cc2)C(=O)c2ccc(Cl)cc2)cc1 |  |  |  | > 100000 nM | > 100000 nM

Row | SMILES | IC50 (Bcr/Abl fusion protein) | solubility [1] | IC50 (K562) | GI50 (DU-145) | GI50 (K562)
39 | COc1cc(/C=C(/SCc2ccc(Br)cc2)C(=O)c2ccc(Br)cc2)cc([N+](=O)[O-])c1O |  |  |  | 25000 nM | 25000 nM
40 | COc1cc(OC)c(/C=C(/SCc2ccc(Cl)c(Cl)c2)C(=O)c2ccc(Cl)cc2)c(OC)c1 |  |  |  | 10000 nM | 10000 nM
41 | O=C(/C(=C/c1ccc(Cl)cc1)Cc1ccc(Cl)cc1)c1ccc(Cl)cc1Cl |  |  |  | 10000 nM | 1000 nM
42 | COc1ccc(/C=C(/SCc2ccc(Cl)cc2)C(=O)c2ccc(Br)cc2)cc1 |  |  |  | 10000 nM | 1000 nM
43 | Cc1ccc(CS(=O)(=O)/C(=C/c2ccccc2Br)C(=O)c2ccc(Cl)cc2)cc1 |  |  |  | 25000 nM | 25000 nM
44 | O=C(/C(=C\c1ccc(O)c([N+](=O)[O-])c1)SCc1ccc(Br)cc1)c1ccc([N+](=O)[O-])cc1 |  |  |  | 10000 nM | 10000 nM
45 | O=C(/C(=C\c1cc(Cl)c(O)c(Cl)c1)SCc1ccc(Br)cc1)c1ccc(Br)cc1 |  |  |  | 10000 nM | 10000 nM
46 | O=C(/C(=C\c1ccc(O)c([N+](=O)[O-])c1)SCc1ccc(Br)cc1)c1c(F)c(F)c(F)c(F)c1F |  |  |  | 10000 nM | 10000 nM
47 | Cc1ccc(S/C(=C/c2sccc2C)C(=O)c2ccc(Br)cc2)cc1 |  |  |  | 50000 nM | 50000 nM
48 | CCOc1ccc(/C=C(/Sc2ccccc2Cl)C(=O)c2ccc(Cl)cc2)cc1OC |  |  |  | 50000 nM | 1000 nM
49 | COc1ccc(/C=C(/Sc2ccc(C)cc2)C(=O)c2ccc(Cl)cc2)cc1 |  |  |  | 1000 nM | 1000 nM
50 | CN(C)c1ccc(/C=C(/SCc2ccc(Cl)cc2)C(=O)c2ccc(Br)cc2)cc1 |  |  |  | 10000 nM | 1000 nM
51 | COc1cc(OC)c(/C=C(/SCc2ccc(Cl)cc2)C(=O)c2ccc(Br)cc2)c(OC)c1 |  |  |  | 1000 nM | 10000 nM
52 | O=C(O)c1ccc(C(=O)/C(=C\c2ccc(Br)c([N+](=O)[O-])c2)SCc2ccc(F)cc2)cc1 | 15000 nM | < 1000 µg/mL | 400 nM | 1000 nM | < 1000 nM
53 | O=C(/C(=C\c1ccc(F)cc1F)S(=O)(=O)c1ccc(Br)cc1)c1ccc(Br)cc1 |  |  |  | 7500 nM | 1000 nM
54 | Cc1ccc(CS(=O)(=O)/C(=C/c2cccc(Cl)c2Cl)C(=O)c2ccc(Cl)cc2)cc1 |  |  |  | 1000 nM | 1000 nM
55 | O=C(/C(=C\c1ccc([N+](=O)[O-])c(O)c1)SCc1ccc(Br)cc1)c1ccc(Br)cc1 |  |  |  | 10000 nM | 1000 nM
56 | Cc1cc(C)cc(/C=C(\C(=O)c2ccc(Cl)cc2)S(=O)(=O)c2ccc(Br)cc2)c1 |  |  |  | 10000 nM | 10000 nM
